Usually Ki stands for the equilibrium dissociation constant of an inhibitor or competing ligand from its target. Read a high Ki as lower affinity.

The target in one assay is Renin (Sus scrofa). Nature of the assay: Inhibitory activity against hog kidney renin (Non-competitive inhibition).
For a further assay, the target named is T1, Renin (Homo sapiens, UniProt P00797).
T1 sequence (P00797 whole entry): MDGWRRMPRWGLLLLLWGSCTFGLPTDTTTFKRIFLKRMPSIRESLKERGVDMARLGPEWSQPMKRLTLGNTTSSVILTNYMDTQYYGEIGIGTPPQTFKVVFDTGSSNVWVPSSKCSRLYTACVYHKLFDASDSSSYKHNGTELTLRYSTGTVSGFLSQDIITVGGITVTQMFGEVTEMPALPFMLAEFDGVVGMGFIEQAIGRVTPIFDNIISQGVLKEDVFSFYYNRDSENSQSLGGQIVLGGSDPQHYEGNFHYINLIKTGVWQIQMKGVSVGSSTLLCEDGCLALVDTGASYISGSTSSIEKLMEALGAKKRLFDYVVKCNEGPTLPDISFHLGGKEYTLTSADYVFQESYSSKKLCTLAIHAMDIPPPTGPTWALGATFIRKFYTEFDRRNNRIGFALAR
Nature of the assay: Inhibitory activity against human amniotic renin (competitive inhibition). The gist of the method: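 Angiotensin I generation is reported as nmol/unit enzyme/min for hog kidney renin and nmol/mL/h for human amniotic renin. Points are means of three determinations. Lines are fitted by linear regression, and Ki is the −[I] at their intersection.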

Take `COC(=O)[C@H](Cc1ccccc1)NC(=O)[C@@H](NC(=O)CC(O)CC(N)CC(C)C)C(C)C` (some centres undefined): the Ki on Renin (Sus scrofa) stood at 170 µM; on Renin, 95 µM.

Consider `COC(=O)[C@@H](Cc1ccccc1)NC(=O)[C@H](NC(=O)CC(O)CC(N)CC(C)C)C(C)C` (some centres undefined), for which the Ki at Renin (Sus scrofa) worked out at 1180 µM; at Renin it was 1600 µM.
